Experimental data: ChEMBL document CHEMBL1151747, “Orally bioavailable isothioureas block function of the chemokine receptor CXCR4 in vitro and in vivo” (J Med Chem, 2008)

Key:
[1] = target: T1, C-X-C chemokine receptor type 4 (Homo sapiens, UniProt P61073); assay: Displacement of [125I]CXCL12 from CXCR4 in human CEM cells; type: cell-based, CCRF-CEM
How it was run: (§1)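 Scintillation proximity assay. Membranes come from CEM cells (human CXCR4) or IR983F cells (rat CXCR4), prepared by homogenization in 20 mM HEPES, 1 mM EDTA pH 7.4 and stored at -80 °C. Nonspecific binding is defined with 400 nM unlabeled CXCL12. Incubation is 2 h at room temperature with shaking, then scintillation counting.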

[2] = target: C-X-C chemokine receptor type 4 (Rattus norvegicus, UniProt O08565); assay: Displacement of [125I]CXCL12 from CXCR4 in rat IR983F cells; type: cell-based; how it was run: as §1
Sequence of C-X-C chemokine receptor type 4 (Rattus norvegicus, UniProt O08565) (O08565 whole entry): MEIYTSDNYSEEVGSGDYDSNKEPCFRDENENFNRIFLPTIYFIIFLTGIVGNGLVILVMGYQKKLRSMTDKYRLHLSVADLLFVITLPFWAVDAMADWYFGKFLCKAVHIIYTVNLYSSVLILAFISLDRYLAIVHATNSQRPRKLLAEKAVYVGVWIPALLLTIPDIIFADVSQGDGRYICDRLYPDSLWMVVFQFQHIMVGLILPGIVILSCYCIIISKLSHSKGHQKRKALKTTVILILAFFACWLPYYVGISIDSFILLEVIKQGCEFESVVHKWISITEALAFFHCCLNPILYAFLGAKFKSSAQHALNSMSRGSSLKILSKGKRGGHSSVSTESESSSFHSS

[3] = target: T1, C-X-C chemokine receptor type 4; assay: Activity at CXCR4 in human CEM cells assessed as inhibition of CXCL12-induced calcium mobilization; type: functional, cell-based, CCRF-CEM
How it was run: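 CEM cells are loaded with 4 µM Fluo-4 for 1 h at 37 °C, washed, then preincubated with antagonist for 2 h. Wells are run in quadruplicate on FLIPR.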

Blood [4] = assay: Inhibition of CXCL12-induced actin polymerization in human whole blood; type: functional, tissue-based
How it was run: (§2)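 EDTA whole blood (100 µL) is preincubated with inhibitor diluted in PBS for 10 min at room temperature. CXCL12 (100 nM final) is added for 25 s at ambient temperature. […] Neutrophil F-actin is read by flow cytometry.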

Blood [5] = assay: Inhibition of CXCL12-induced actin polymerization in rat whole blood; type: functional, tissue-based; how it was run: as §2
Cytochrome P450 1A2 = target: T2, Cytochrome P450 1A2 (Homo sapiens, UniProt P05177); assay: Inhibition of CYP1A2; type: ADME
T2 sequence (P05177 whole entry): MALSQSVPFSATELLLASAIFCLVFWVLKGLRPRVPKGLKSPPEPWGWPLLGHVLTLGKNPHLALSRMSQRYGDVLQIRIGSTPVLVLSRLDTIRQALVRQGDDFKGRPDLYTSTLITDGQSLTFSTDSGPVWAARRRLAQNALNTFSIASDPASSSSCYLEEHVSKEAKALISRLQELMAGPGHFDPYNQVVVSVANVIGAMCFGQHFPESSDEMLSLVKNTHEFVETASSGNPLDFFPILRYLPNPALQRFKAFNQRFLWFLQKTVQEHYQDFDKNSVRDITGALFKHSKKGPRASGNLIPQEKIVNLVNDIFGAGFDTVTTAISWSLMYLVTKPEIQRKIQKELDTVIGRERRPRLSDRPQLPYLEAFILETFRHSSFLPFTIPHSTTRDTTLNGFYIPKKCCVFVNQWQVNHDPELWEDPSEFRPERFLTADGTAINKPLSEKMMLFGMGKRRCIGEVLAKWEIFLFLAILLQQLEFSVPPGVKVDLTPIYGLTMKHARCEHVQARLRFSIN

Cytochrome P450 2C9 = Cytochrome P450 2C9 (Homo sapiens, UniProt P11712); assay: Inhibition of CYP2C9; type: ADME
Sequence of Cytochrome P450 2C9 (P11712 whole entry): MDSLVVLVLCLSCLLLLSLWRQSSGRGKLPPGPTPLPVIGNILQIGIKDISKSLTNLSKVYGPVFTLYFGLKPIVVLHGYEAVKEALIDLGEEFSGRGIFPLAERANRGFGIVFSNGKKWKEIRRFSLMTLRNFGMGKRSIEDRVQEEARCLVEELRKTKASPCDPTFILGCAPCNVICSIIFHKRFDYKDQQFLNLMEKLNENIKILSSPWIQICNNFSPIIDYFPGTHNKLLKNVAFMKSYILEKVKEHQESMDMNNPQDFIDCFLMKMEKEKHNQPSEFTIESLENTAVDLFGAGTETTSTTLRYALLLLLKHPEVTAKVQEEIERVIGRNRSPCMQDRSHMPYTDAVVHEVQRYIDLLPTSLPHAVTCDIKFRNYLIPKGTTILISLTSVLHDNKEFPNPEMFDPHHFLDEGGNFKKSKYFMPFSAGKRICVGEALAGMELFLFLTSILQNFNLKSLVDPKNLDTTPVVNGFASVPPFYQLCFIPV

Cytochrome P450 2C19 = Cytochrome P450 2C19 (Homo sapiens, UniProt P33261); assay: Inhibition of CYP2C19; type: ADME
Sequence of Cytochrome P450 2C19 (P33261 whole entry): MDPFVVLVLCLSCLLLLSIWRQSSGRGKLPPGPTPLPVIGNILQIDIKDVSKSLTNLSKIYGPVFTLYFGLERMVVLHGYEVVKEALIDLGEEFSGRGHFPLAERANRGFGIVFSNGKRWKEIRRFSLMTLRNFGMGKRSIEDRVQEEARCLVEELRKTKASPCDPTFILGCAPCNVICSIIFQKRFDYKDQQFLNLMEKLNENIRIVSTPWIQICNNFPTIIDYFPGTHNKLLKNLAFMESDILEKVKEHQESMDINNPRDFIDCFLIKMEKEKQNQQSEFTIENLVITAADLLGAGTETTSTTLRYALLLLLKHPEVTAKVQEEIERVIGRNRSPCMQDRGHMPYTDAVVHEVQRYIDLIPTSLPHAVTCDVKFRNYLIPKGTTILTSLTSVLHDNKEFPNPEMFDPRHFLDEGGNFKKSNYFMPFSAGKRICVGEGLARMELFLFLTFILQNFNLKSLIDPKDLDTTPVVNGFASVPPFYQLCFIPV

Cytochrome P450 3A4 = Cytochrome P450 3A4 (Homo sapiens, UniProt P08684); assay: Inhibition of CYP3A4; type: ADME
Sequence of Cytochrome P450 3A4 (P08684 whole entry): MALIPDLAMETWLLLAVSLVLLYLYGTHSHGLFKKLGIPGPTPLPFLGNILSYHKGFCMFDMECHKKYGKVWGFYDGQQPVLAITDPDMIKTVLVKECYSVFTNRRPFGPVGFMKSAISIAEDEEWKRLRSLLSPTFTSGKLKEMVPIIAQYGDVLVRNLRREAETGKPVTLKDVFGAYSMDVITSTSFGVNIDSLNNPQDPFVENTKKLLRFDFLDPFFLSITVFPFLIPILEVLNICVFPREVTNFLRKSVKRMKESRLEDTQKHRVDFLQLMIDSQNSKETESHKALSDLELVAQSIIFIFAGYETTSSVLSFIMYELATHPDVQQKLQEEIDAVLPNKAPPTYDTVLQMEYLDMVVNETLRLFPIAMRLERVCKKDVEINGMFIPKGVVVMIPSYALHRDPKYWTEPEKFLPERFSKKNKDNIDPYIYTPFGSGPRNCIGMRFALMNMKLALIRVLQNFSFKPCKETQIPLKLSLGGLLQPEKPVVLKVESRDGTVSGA

[6] = Dissociation constant, pKa of the compound; type: physicochemical
[7] = Partition coefficient, log P of the compound; type: physicochemical; settings: octanol/water
[8] = Distribution coefficient, log D of the compound; type: physicochemical; settings: octanol/water
[9] = Intrinsic clearance in human liver microsomes; type: ADME, Microsome
How it was run: (§3)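 Compound is incubated with human or rat liver microsomes; intrinsic clearance is given in µL min-1 mg-1.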

[10] = Intrinsic clearance in rat liver microsomes; type: ADME, Microsome; how it was run: as §3
[11] = Solubility in pH 1.0 buffer; type: physicochemical
[12] = Solubility in pH 6.8 buffer; type: physicochemical
[13] = Fraction unbound in human serum; type: ADME, cell-free
[14] = Fraction unbound in rat serum; type: ADME, cell-free
[15] = target: T3, C-C chemokine receptor type 4 (Homo sapiens, UniProt P51679); assay: Inhibition of CCR4
T3 sequence (P51679 whole entry): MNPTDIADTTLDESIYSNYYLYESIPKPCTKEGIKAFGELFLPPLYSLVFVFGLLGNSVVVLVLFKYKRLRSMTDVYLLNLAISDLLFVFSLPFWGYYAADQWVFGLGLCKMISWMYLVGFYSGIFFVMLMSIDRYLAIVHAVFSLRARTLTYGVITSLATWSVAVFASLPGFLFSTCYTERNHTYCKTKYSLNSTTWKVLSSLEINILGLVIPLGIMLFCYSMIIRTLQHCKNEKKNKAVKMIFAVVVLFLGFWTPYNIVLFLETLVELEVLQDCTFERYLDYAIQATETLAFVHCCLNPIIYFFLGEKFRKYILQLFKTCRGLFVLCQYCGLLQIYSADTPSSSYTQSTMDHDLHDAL

[16] = target: C-C chemokine receptor type 5 (Homo sapiens, UniProt P51681); assay: Inhibition of CCR5
Sequence of C-C chemokine receptor type 5 (P51681 whole entry): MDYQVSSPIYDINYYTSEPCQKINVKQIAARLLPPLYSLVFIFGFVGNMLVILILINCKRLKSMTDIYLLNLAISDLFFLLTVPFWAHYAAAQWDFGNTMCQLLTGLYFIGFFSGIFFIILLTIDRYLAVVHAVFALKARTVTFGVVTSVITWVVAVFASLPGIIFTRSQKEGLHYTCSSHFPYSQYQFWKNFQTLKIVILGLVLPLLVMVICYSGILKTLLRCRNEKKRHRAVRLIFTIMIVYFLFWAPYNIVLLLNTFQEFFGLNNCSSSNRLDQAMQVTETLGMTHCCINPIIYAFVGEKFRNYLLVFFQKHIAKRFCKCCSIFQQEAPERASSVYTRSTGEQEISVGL

[17] = target: T4, C-C chemokine receptor type 7 (Homo sapiens, UniProt P32248); assay: Inhibition of CCR7
T4 sequence (P32248 whole entry): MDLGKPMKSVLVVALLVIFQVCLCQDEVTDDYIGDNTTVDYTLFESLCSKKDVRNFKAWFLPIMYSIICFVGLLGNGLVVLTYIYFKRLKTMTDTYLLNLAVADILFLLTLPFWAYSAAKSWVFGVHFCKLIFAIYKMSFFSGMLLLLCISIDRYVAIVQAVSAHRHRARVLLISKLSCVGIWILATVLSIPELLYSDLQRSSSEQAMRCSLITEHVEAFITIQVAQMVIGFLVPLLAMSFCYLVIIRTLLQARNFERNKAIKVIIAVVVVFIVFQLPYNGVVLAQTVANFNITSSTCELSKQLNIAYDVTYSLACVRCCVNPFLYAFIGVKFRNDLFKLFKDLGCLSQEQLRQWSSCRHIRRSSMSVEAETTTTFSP

[18] = target: T5, C-C chemokine receptor type 9 (Homo sapiens, UniProt P51686); assay: Inhibition of CCR9
T5 sequence (P51686 whole entry): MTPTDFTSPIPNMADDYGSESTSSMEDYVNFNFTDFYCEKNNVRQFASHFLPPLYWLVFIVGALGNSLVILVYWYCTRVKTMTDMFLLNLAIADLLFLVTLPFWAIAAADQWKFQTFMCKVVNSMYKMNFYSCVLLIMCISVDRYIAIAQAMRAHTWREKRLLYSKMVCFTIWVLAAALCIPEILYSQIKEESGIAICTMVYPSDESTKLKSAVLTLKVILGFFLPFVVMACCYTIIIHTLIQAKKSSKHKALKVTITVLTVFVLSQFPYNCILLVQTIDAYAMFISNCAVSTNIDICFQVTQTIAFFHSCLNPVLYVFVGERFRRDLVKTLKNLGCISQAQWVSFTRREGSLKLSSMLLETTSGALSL

[19] = target: T6, C-X-C chemokine receptor type 2 (Homo sapiens, UniProt P25025); assay: Inhibition of CXCR2
T6 sequence (P25025 whole entry): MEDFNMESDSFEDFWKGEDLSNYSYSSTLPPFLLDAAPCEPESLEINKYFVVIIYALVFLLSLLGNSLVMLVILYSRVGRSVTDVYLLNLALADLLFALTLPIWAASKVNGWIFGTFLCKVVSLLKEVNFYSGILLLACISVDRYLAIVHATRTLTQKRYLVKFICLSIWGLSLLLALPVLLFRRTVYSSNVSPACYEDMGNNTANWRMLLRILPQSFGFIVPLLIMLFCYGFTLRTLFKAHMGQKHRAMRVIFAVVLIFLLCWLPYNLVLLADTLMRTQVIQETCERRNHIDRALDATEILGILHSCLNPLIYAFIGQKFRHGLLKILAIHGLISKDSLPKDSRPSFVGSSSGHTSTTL

[20] = Oral bioavailability in Lewis rat at 10 mg/kg; type: ADME, organism-based; settings: in vivo
[21] = Tmax in Lewis rat at 10 mg/kg, po; type: ADME, organism-based; set-up: dose 10 mg/kg, route oral; settings: in vivo
[22] = Half life in Lewis rat at 10 mg/kg, po; type: ADME, organism-based; set-up: dose 10 mg/kg, route oral; settings: in vivo
[23] = Drug level in Lewis rat blood at 30 mg/kg/day administered through osmotic pump for 5 days; type: ADME, organism-based; settings: other: administered through osmotic pump, read-out: Drug uptake
How it was run: (§4)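 Lewis rats (n = 3) receive 30 mg/kg·d via osmotic pumps for 5 days. Blood is sampled on day 5 and analyzed ex vivo.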

Rattus norvegicus = assay: Reduction in actin polymerization in Lewis rat blood at 30 mg/kg/day administered through osmotic pump for 5 days relative to control; type: functional; set-up: scale not given: the % may be the effect or the level left; how it was run: as §4
[24] = system: Human immunodeficiency virus 1; assay: Antiviral activity against X4-tropic HIV1 3B assessed as inhibition of viral attachment; type: functional, organism-based; settings: Human immunodeficiency virus 1, 3B
Cytochrome P450 2D6 = Cytochrome P450 2D6 (Homo sapiens, UniProt P10635); assay: Inhibition of CYP2D6; type: ADME
Sequence of Cytochrome P450 2D6 (P10635 whole entry): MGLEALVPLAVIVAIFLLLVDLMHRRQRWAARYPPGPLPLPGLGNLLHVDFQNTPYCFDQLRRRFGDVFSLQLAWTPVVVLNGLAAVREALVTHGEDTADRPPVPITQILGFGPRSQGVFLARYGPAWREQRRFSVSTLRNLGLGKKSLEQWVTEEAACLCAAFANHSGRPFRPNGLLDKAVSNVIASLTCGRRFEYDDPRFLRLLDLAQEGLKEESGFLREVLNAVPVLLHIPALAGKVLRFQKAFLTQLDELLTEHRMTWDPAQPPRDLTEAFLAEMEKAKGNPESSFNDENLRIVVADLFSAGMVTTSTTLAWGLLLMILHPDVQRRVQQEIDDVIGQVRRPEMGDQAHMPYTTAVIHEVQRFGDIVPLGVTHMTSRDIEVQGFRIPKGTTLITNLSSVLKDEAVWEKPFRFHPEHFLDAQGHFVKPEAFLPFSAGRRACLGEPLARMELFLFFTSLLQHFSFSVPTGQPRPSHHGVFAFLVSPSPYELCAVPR

T1 sequence (P61073 whole entry): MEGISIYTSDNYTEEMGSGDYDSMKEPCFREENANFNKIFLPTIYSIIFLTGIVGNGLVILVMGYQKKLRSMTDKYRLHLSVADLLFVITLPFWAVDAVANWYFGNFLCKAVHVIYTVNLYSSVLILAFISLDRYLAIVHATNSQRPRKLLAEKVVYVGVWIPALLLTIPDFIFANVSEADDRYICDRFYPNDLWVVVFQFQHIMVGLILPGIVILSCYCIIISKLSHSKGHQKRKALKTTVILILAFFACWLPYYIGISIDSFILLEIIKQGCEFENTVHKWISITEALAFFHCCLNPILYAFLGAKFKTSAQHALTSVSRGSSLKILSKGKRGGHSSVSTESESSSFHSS

In the case of `C1=C(CS/C(=N\C2CCCCC2)NC2CCCCC2)N2CCN=C2S1`, the IC50 [1] is reported as 48 nM, the IC50 [2] is reported as 55 nM and the IC50 [3] is reported as 11 nM. The IC50 (Blood [4]) was 32 nM, the IC50 (Blood [5]) was 86 nM and the IC50 (Cytochrome P450 1A2) was over 10000 nM. The IC50 (Cytochrome P450 2C9) was over 10000 nM, the IC50 (Cytochrome P450 2C19) was over 10000 nM and the IC50 (Cytochrome P450 3A4) was 3860 nM. The pKa [6] was 7.7, the logP [7] was 3.5 and the logD [8] was -0.2. The microsomal CLint [9] was 51 µL/min/mg, the microsomal CLint [10] was 411 µL/min/mg and the solubility [11] was over 5000 µg/mL. For the same compound, the solubility [12] was over 5000 µg/mL, the fraction unbound [13] was 0.29 and the fraction unbound [14] was 0.54. The IC50 [15] was over 3000 nM, the IC50 [16] was over 3000 nM and the IC50 [17] was over 3000 nM. It also gave an IC50 [18] of over 3000 nM, an IC50 [19] of over 3000 nM and a bioavailability [20] of 14%. The Tmax [21] was 0.5 h, the half-life [22] was 7.2 h and the concentration at 120 h [23] was 1000 nM. The Activity (Rattus norvegicus) was over 80%, the IC50 [24] was 40 nM and the IC90 [24] was 720 nM.

With `CN(/C(=N/C1CCCCC1)SCC1=CSC2=NCCN12)C1CCCCC1` the IC50 [1] was 3380 nM, the IC50 [3] was 931 nM and the IC50 [24] was over 100000 nM. For the same compound, the IC90 [24] was over 100000 nM.

Work on `C1=C(CS/C(=N\C2CCCC2)NC2CCCC2)N2CCN=C2S1` yielded an IC50 [1] of 3830 nM and an IC50 [3] of 493 nM.

For `C1=C(CS/C(=N\C2CCCCCCC2)NC2CCCCCCC2)N2CCN=C2S1`, the IC50 [1] was 27 nM and the IC50 [3] was 5.3 nM.

`CC(C)/N=C(/NC(C)C)SCC1=CSC2=NCCN12` gave an IC50 [1] of over 10000 nM.

`C1=C(CS/C(=N\C2CCCCC2)NC2CCCCCCC2)N2CCN=C2S1` gave an IC50 [1] of 28 nM and an IC50 [3] of 8 nM.

In the case of `C1=C(CSC(=NC2CCCCC2)NC2CCCC2)N2CCN=C2S1`, the IC50 [1] is reported as 372 nM, the IC50 [3] is reported as 173 nM and the IC50 [24] is reported as 470 nM. It also gave an IC90 [24] of over 100000 nM.

In the case of `C1=C(CS/C(=N\C2CCCCC2)Nc2ccccc2)N2CCN=C2S1`, the IC50 [1] is reported as over 10000 nM and the IC50 [3] is reported as 5270 nM.

With `c1ccc(CS/C(=N\C2CCCCC2)NC2CCCCC2)cc1` the IC50 [1] was over 10000 nM and the IC50 [3] was over 10000 nM.

With `C/N=c1/scc(CS/C(=N\C2CCCCC2)NC2CCCCC2)n1C` the IC50 [1] was over 10000 nM and the IC50 [3] was 9130 nM.

`CC1(C)CN2C(CS/C(=N\C3CCCCC3)NC3CCCCC3)=CSC2=N1` showed an IC50 [2] of 11 nM, an IC50 (Cytochrome P450 1A2) of over 10000 nM and an IC50 (Cytochrome P450 2C9) of over 10000 nM. It also gave an IC50 (Cytochrome P450 2C19) of 5200 nM, an IC50 (Cytochrome P450 2D6) of 400 nM and an IC50 (Cytochrome P450 3A4) of over 10000 nM. For the same compound, the pKa [6] was 8, the logP [7] was 4.5 and the logD [8] was 1.2. It also gave a microsomal CLint [9] of 149 µL/min/mg, a microsomal CLint [10] of 342 µL/min/mg and a solubility [11] of over 5000 µg/mL. For the same compound, the solubility [12] was over 5000 µg/mL, the fraction unbound [13] was 0.2 and the fraction unbound [14] was 0.46. For the same compound, the bioavailability [20] was 32%, the Tmax [21] was 0.5 h and the half-life [22] was 7.6 h. It also gave an IC50 [24] of 7 nM and an IC90 [24] of 100 nM.
